Measurements taken from ChEMBL document CHEMBL1148193, “Cytotoxic pyrroloiminoquinones from four new species of South African latrunculid sponges” (J Nat Prod, 2004).

Assays:
[1] = molecular target: T1, DNA topoisomerase 1 (Homo sapiens) (UniProt P11387); experiment: Inhibition of topoisomerase 1-mediated relaxation of supercoiled DNA assessed as DNA cleavage at 500 uM relative to control; parameters: scale not given: the % may be the effect or the level left
T1 sequence (whole entry): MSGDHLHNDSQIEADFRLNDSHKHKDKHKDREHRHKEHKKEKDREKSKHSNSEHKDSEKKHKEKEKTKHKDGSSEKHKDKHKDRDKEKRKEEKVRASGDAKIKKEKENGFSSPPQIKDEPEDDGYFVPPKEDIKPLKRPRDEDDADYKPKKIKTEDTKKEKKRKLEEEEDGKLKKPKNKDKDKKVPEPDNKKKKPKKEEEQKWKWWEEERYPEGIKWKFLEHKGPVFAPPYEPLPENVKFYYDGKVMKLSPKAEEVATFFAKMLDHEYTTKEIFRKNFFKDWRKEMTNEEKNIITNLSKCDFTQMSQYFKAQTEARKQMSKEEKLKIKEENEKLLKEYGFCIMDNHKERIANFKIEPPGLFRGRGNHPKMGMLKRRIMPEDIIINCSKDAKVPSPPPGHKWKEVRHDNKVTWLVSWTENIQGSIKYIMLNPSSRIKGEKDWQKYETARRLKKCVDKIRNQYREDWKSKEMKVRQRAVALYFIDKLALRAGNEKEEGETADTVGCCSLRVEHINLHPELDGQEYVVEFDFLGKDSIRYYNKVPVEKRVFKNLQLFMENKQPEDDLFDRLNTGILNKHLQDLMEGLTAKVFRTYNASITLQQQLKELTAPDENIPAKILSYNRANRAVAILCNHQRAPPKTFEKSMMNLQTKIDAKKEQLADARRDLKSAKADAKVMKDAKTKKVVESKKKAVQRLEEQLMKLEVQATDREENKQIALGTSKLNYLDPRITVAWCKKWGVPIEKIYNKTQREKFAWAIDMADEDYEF
In short: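 Radiolabeled supercoiled rf M13 mp19 DNA with purified topoisomerase I (80-120 ng) in Tris-HCl 50 mM pH 7.5, KCl 85 mM, MgCl2 10 mM, EDTA 0.5 mM, BSA 30 μg/mL, DTT 2 mM. Compound in DMSO, 30 °C for 30 min, then proteinase K/SDS at 37 °C for 60 min. 0.8% agarose gel, bands excised and scintillation counted. % cleaved from nicked plus linear bands over total, minus endogenous cleavage. 9-aminocamptothecin as reference.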

[2] = test system: Salmonidae; experiment: Displacement of ethidium bromide form salmon testes sperm DNA by fluorescence plate reader
In short: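 Salmon testes sperm DNA (25 μg mL⁻¹) with ethidium bromide (0.5 μg mL⁻¹) in TE, compound final concentrations 100 to 0.01 μM in tenfold steps. n = 4 per dose, n = 8 for controls. Fluorescence measured, background EtBr subtracted and divided by the DNA+EtBr control. KS is the concentration giving 50% fluorescence decrease.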

[3] = test system: HCT-116; experiment: Cytotoxicity against human HCT116 cells after 72 hrs by MTS assay; assay type: functional, cell-based; conditions: HCT-116, 72 h
In short: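 HCT-116 colon tumor cells plated and incubated overnight at 37 °C, then given serially diluted samples in DMSO for a further 72 h. Etoposide as positive control and DMSO as negative control. MTS/PMS added for 3 h, absorbance read at 490 nm, IC50 derived from serial dilution data.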

[4] = molecular target: T1, DNA topoisomerase 1 (Homo sapiens); experiment: Inhibition of topoisomerase 1-mediated relaxation of supercoiled DNA assessed as DNA cleavage at 9 uM relative to control; parameters: scale not given: the % may be the effect or the level left
In short: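 Radiolabelled supercoiled rf M13 mp19 DNA (500 ng) and purified topoisomerase I (80-120 ng) in Tris-HCl 50 mM pH 7.5, KCl 85 mM, MgCl2 10 mM, EDTA 0.5 mM, BSA 30 µg/mL, DTT 2 mM. Compound added in DMSO; 30 °C, 30 min. Proteinase K/SDS stop (37 °C, 60 min). Bands resolved on 0.8% agarose, excised and scintillation-counted. Nicked+linear counts taken as % of total, minus endogenous cleavage.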

Compound	IC50 [3]	other results
Cn1cc2c3c1C(=O)c1[nH]cc(-c4ccc(O)cc4)c1C3=[N+]([O-])CC2	16500 nM	Activity [1]: 26%; Ks [2]: 30 µM
O=C1C(Br)=CC2(C=C1Br)CCNC1=C2C2=NCCc3c(Br)[nH]c(c32)C1=O	77 nM	–
O=C1C2=C(C3=NCCc4c(Br)[nH]c1c43)C1(C=CN2)C=C(Br)C(O)C(Br)=C1 (stereo not given)	222 nM	–
O=C1C2=C(C3=NCCc4c(Br)[nH]c1c43)C1(C=C(Br)C(O)C(Br)=C1)CCN2 (stereo not given)	645 nM	–
COC1[C@H]2C(=O)C=C3S[C@H]4C[C@]31C1=C(N4)C(=O)c3[nH]cc4c3C1=[N+]2CC4 (stereo not given in full)	232 nM	–
O=C1C2=C(C3=NCCc4c[nH]c1c43)C1(C=CN2)C=C(Br)C(O)C(Br)=C1 (stereo not given)	197 nM	–
O=C1c2[nH]cc3c2C(=[N+](O)CC3)c2c(-c3ccc(O)cc3)c[nH]c21	128000 nM	Activity [1]: 45%; Ks [2]: 20 µM
O=C1C2=C3C4=[N+](CCc5c(Br)[nH]c1c54)C1C(O)C(Br)=CC3(CCN2)C1O (stereo not given)	12500 nM	–
NC1[C@H]2C(=O)C=C3S[C@H]4C[C@]31C1=C(N4)C(=O)c3[nH]cc4c3C1=[N+]2CC4 (stereo not given in full)	119 nM	–
CC[C@@]1(O)C(=O)OCc2c1cc1n(c2=O)Cc2cc3c(N)cccc3nc2-1	–	Activity [4]: 87%
O=C1c2[nH]cc3c2C(=NCC3)c2c(-c3c[nH]c4ccccc34)c[nH]c21	–	Ks [2]: 20 µM
CN1CCc2c[nH]c3c2C1=CC(=O)C3=O [DAMIRONE B]	3100 nM	–
O=C1C2=C(C3=NCCc4c[nH]c1c43)C1(C=C(Br)C(O)C(Br)=C1)CCN2 (stereo not given) [DIHYDRODISCORHABDIN C]	323 nM	–
O=C1C2=C3C4=[N+](CCc5c[nH]c1c54)[C@H]1C[C@@]34C[C@@H](N2)SC4=CC1=O [DISCORHABDIN D]	595 nM	–
O=C1C=CC23CC(NC4=C2C2=NCCc5c[nH]c(c52)C4=O)SC3=C1 (stereo not given) [DISCORHABDIN G]	327 nM	–
O=C(O)CNC1C2C(=O)C=C3SC4CC31C1=C(N4)C(=O)c3[nH]cc4c3C1=[N+]2CC4 (stereo not given) [DISCORHABDIN N]	2250 nM	–
O=C1C2=C3C4=[N+](CCc5c[nH]c1c54)C1CC3(C=C(Br)C1O)CCN2 (stereo not given) [DISCORHABDIN V]	1270 nM	–
O=C1C[C@H]2S[C@H]3C[C@]2(C=C1Br)C1=C(N3)C(=O)c2[nH]cc3c2C1=NCC3 [DISCORHABDINE A]	7 nM	–
C[N+]1=C2C=C(N)C(=O)c3[nH]cc(c32)CC1 [MAKALUVAMINE C]	1090 nM	–
CN1CCc2c[nH]c(C(=O)O)c2C1=O [MAKALUVIC ACID A]	28400 nM	–
O=C1c2[nH]cc3c2C(=NCC3)c2c(-c3ccc(O)cc3)c[nH]c21 [TSITSIKAMMAMINE A]	1410 nM	Activity [1]: 59%; Ks [2]: 15 µM
Cn1cc2c3c1C(=O)c1[nH]cc(-c4ccc(O)cc4)c1C3=NCC2 [TSITSIKAMMAMINE B]	2380 nM	Activity [1]: 27%; Ks [2]: 45 µM
